ChEMBL document CHEMBL1143201 (Bioorg Med Chem, 2008)
The source made the active and inactive calls. The calls are words filed in the database; no cut-off is given here.

What was measured:
Type in all cases: cell-based
[1] = target: T1, Muscarinic acetylcholine receptor M1 (Homo sapiens, UniProt P11229); test: (§1) Displacement of [3H]NMS from human muscarinic M1 receptor expressed in CHO cells by wash-resistant binding method
T1 sequence (P11229 whole entry): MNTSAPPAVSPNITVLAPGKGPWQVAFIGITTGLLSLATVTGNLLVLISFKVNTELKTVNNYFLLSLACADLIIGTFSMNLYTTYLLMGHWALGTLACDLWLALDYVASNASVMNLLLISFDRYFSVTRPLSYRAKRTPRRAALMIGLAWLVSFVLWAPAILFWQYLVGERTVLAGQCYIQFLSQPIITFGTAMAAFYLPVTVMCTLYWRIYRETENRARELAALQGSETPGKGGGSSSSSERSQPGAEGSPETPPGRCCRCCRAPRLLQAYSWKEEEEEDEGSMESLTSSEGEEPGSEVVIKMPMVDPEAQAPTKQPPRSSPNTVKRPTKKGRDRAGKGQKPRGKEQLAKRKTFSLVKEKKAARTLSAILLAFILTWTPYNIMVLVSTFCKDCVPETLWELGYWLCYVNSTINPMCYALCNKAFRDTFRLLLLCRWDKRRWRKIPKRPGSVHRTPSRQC
Summary of the method: (§2)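 Human M1-transfected CHO cells in Hepes buffer were preincubated with test ligand. Each wash was a ~50-volume buffer dilution and centrifugation, done three times in all. Washed cells were resuspended, given [3H]NMS, and incubated 1 h at 37 °C. Bound radioactivity was then taken by filtration and scintillation counting; pIC50 derived.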

[2] = target: T1, Muscarinic acetylcholine receptor M1; test: Displacement of [3H]NMS from human muscarinic M1 receptor expressed in CHO cells in continuous presence of radioligand
Summary of the method: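 CHO cells stably expressing human M1 receptor, grown in DMEM with 10% bovine calf serum and geneticin, trypsinized 4 days after subculture and washed into Hepes buffer. Cells incubated 1 h at 37 °C with 0.14–0.20 nM [3H]NMS plus increasing analog concentrations. Atropine defined nonspecific binding. Ended by rapid GF/B filtration and ice-cold saline washes, then scintillation counting; pIC50 reported.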

[3] = target: T2, Muscarinic acetylcholine receptor M1 (Homo sapiens) (UniProt P11229); test: as §1; summary of the method: as §2
T2 sequence (whole entry): T1 sequence (P11229 whole entry)

[4] = target: T1, Muscarinic acetylcholine receptor M1; test: Displacement of [3H]NMS from human muscarinic M1 receptor expressed in CHO cells at pH 8 in continuous presence of radioligand
Summary of the method: (§3)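 CHO cells stably transfected with human M1 gene, grown in DMEM with 10% bovine calf serum and geneticin, harvested by mild trypsinization 4 days after subculture, washed in Hepes medium. Buffer acidified to pH 6.0 or set to pH 8.0. Cells incubated 1 h at 37 °C with 0.14–0.20 nM [3H]NMS plus increasing analog concentrations. Nonspecific binding defined with 10 µM atropine. Filtration, saline washes, scintillation counting; pIC50 derived.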

[5] = target: T1, Muscarinic acetylcholine receptor M1; test: Displacement of [3H]NMS from human muscarinic M1 receptor expressed in CHO cells at pH 6 in continuous presence of radioligand; summary of the method: as §3
[6] = target: T1, Muscarinic acetylcholine receptor M1; test: Displacement of [3H]NMS from human muscarinic M1 receptor expressed in CHO cells at pH 8 by wash-resistant binding method
Summary of the method: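 Human M1-transfected CHO cells preincubated with increasing analog concentrations in pH 8.0 buffer. Each wash is ~50 vol buffer dilution then centrifugation, done three times in total. Pellet resuspended in buffer with [3H]NMS for 1 h at 37 °C. Bound radioactivity collected by rapid filtration and scintillation counting. Result expressed as pIC50 of residual inhibition.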

[7] = target: T1, Muscarinic acetylcholine receptor M1; test: (§4) Displacement of [3H]NMS from human muscarinic M1 receptor expressed in CHO cells at pH 6 by wash-resistant binding method
Summary of the method: (§5)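 Washout paradigm run in binding buffer acidified to pH 6.0, on CHO cells stably carrying human M1 receptor. After ligand preincubation, cells went through three rounds of ~50-volume dilution plus centrifugation, then resuspension with [3H]NMS for 1 h at 37 °C. Residual bound label was measured by filtration and scintillation counting; pIC50 derived.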

[8] = target: T2, Muscarinic acetylcholine receptor M1 (Homo sapiens); test: as §4; summary of the method: as §5

| SMILES | IC50 [1] [nM] | IC50 [2] [nM] | Activity [3] | further results |
| --- | --- | --- | --- | --- |
| CN1CCC=C(c2nsnc2OCCN)C1 | 110000 | 1000 |  |  |
| CN1CCC=C(c2nsnc2OCCCCCCN)C1 | 3980 | 646 |  |  |
| CN1CCC=C(c2nsnc2OCCCN)C1 | 14800 | 162 |  |  |
| CN1CCC=C(c2nsnc2OCC(=O)O)C1 |  | 617 | inactive |  |
| CN1CCC=C(c2nsnc2OCCO)C1 |  | 1070 | inactive |  |
| CCCOc1nsnc1C1=CCCN(C)C1 |  | 52.5 | inactive |  |
| CN1CCC=C(c2nsnc2OCCCCO)C1 |  | 309 | inactive |  |
| CN1CCC=C(c2nsnc2OCCCCCN)C1 | 44700 | 1910 |  |  |
| CNCCCCOc1nsnc1C1=CCCN(C)C1 |  | 7080 | inactive |  |
| CN1CCC=C(c2nsnc2OCC#Cc2ccccc2)C1 | 2140 | 37.2 |  |  |
| CN1CCC=C(c2nsnc2OCCCCn2cccc2)C1 | 28800 | 275 |  | IC50 [4]: 219 nM; IC50 [5]: 407 nM; IC50 [6]: 12000 nM; IC50 [7]: 39800 nM |
| CN1CCC=C(c2nsnc2OCCCCN)C1 |  | 77600 | inactive |  |
| CN1CCC=C(c2nsnc2OCCCO)C1 |  | 3800 | inactive |  |
| CCOC(=O)CCCCOc1nsnc1C1=CCCN(C)C1 |  | 58.9 | inactive |  |
| CN1CCC=C(c2nsnc2OCCCCn2ccnc2)C1 | 52500 | 871 |  | IC50 [4]: 871 nM; IC50 [5]: 2290 nM; IC50 [6]: 53700 nM; Activity [8]: inactive |
| CCOc1nsnc1C1=CCCN(C)C1 |  | 141 | inactive |  |
